Consider ten molecules from ChEMBL document CHEMBL4270541, “Synthesis and antimicrobial evaluation of amino sugar-based naphthoquinones and isoquinoline-5,8-diones and their halogenated compounds” (Eur J Med Chem, 2018).

The subject of data set [1] is Enterococcus faecalis. Kind of data set: Antimicrobial activity against Enterococcus faecalis INCQS 00234 ATCC 29212 assessed as zone of inhibition at 5 mg/ml after 18 to 24 hrs by disc diffusion method. In kind it is functional. The note with it: ATCC 29212 INCQS 00234, read-out: IZ.
Data set [2] can be described thus: Hemolytic activity against human erythrocytes assessed as hemolysis at 200 ug/ml after 3 hrs by spectrophotometric analysis relative to control. Type of data set: ADME, cell-based, Erythrocyte. The note with it: read-out: Activity. Summed up:
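Erythrocytes collected in citrate tubes, washed three times with PBS pH 7.4 by centrifugation and resuspended in PBS. Incubated with compounds at 200 µg/mL for 3 h at 37°C. Released hemoglobin was read in the supernatant at 545 nm against 1% Triton X-100 (complete lysis) and 1% DMSO (negative control). Below 10% hemolysis was taken as hemocompatible. Three independent experiments.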

The subject of data set [3] is Klebsiella pneumoniae. Kind of data set: Antimicrobial activity against Klebsiella pneumoniae INCQS 00083 ATCC 4352 assessed as zone of inhibition at 5 mg/ml after 18 to 24 hrs by disc diffusion method. In kind it is functional. The note with it: read-out: IZ. A general note: A growth-free zone around the sample is the usual read-out of agar diffusion tests.
Data set [4] has as its system Pseudomonas aeruginosa. Kind of data set: Antimicrobial activity against Pseudomonas aeruginosa INCQS 00099 ATCC 27853 assessed as zone of inhibition at 5 mg/ml after 18 to 24 hrs by disc diffusion method. In kind it is functional. The note with it: read-out: IZ.
In data set [5] the test system is Staphylococcus simulans. The experiment in a line: Antimicrobial activity against Staphylococcus simulans INCQS 00254 ATCC 27851 assessed as zone of inhibition at 5 mg/ml after 18 to 24 hrs by disc diffusion method. In kind it is functional. The note with it: read-out: IZ.
The test system of data set [6] is Staphylococcus epidermidis. The experiment in a line: Antimicrobial activity against Staphylococcus epidermidis INCQS 00016 ATCC 12228 assessed as zone of inhibition at 5 mg/ml after 18 to 24 hrs by disc diffusion method. Type of data set: functional. The note with it: ATCC 12228 INCQS 00016, read-out: IZ.
In data set [7] the test system is Proteus mirabilis. The experiment in a line: Antimicrobial activity against Proteus mirabilis INCQS 00095 ATCC 15290 assessed as zone of inhibition at 5 mg/ml after 18 to 24 hrs by disc diffusion method. In kind it is functional. The note with it: read-out: IZ.
The test system of data set [8] is Staphylococcus aureus. Kind of data set: Antimicrobial activity against Staphylococcus aureus INCQS 00015 ATCC 25923 assessed as zone of inhibition at 5 mg/ml after 18 to 24 hrs by disc diffusion method. In kind it is functional. The note with it: read-out: IZ.
Data set [9] deals with Staphylococcus aureus. The experiment in a line: Antimicrobial activity against methicillin-resistant Staphylococcus aureus BMB9393 assessed as zone of inhibition at 5 mg/ml after 18 to 24 hrs by disc diffusion method. Type of data set: functional. The note with it: read-out: IZ.
In data set [10] the test system is Escherichia coli. The experiment in a line: Antimicrobial activity against Escherichia coli INCQS 00033 ATCC 25922 assessed as zone of inhibition at 5 mg/ml after 18 to 24 hrs by disc diffusion method. Type of data set: functional. The note with it: ATCC 25922 INCQS 00033, read-out: IZ.

`CC1(C)O[C@H]2O[C@H](CNC3=CC(=O)c4ccccc4C3=O)[C@H](O)[C@H]2O1`: the zone of inhibition at 5000 µg/mL in data set [1], in data set [3], in [4], in [5], in data set [6] and in data set [7] was 0 mm in each case. Also, the zone of inhibition at 5000 µg/mL in data set [8], in data set [9] and in data set [10] was 0 mm in each case. In addition, the hemolysis at 3 h, 200 ug/ml in data set [2] is less than 10%.

As for `COC(=O)c1c(C)nc(C)c2c1C(=O)C(Cl)=C(NC[C@H]1O[C@@H]3OC(C)(C)O[C@@H]3[C@H]3OC(C)(C)O[C@H]31)C2=O`, the zone of inhibition at 5000 µg/mL in data set [1], in data set [3], in data set [4], in data set [5], in data set [6] and in data set [7] was 0 mm throughout. Besides, the zone of inhibition at 5000 µg/mL in data set [8], in data set [9] and in data set [10] was 0 mm each time. For the same molecule, the hemolysis at 3 h, 200 ug/ml in data set [2] is less than 10%.

In the case of `O=C(O)c1cn(C2CC2)c2cc(N3CCNCC3)c(F)cc2c1=O` [CIPROFLOXACIN], the zone of inhibition at 5000 µg/mL in [3] stood at 27 mm; in data set [4], 36 mm; in data set [7], 28 mm; in [10] it was 35 mm.

For the molecule `CC1(C)O[C@H]2[C@@H](O1)[C@@H](CNC1=C(Br)C(=O)c3ccccc3C1=O)O[C@@H]1OC(C)(C)O[C@@H]12`, the zone of inhibition at 5000 µg/mL in data set [1], in data set [3], in data set [4], in data set [5], in [6] and in [7] was 0 mm in each case. In addition, the zone of inhibition at 5000 µg/mL in [8], in data set [9] and in [10] was 0 mm throughout. Besides, the hemolysis at 3 h, 200 ug/ml in [2] is 10.1 to 14.4%.

Consider `COC(=O)c1c(C)nc(C)c2c1C(=O)C=C(NC[C@H]1O[C@@H](OC)[C@@H]3OC(C)(C)O[C@@H]31)C2=O`, for which the zone of inhibition at 5000 µg/mL in data set [1], in data set [3], in [4], in data set [5], in data set [6] and in data set [7] was 0 mm in each case. The zone of inhibition at 5000 µg/mL in data set [8], in data set [9] and in data set [10] was 0 mm each time. Moreover, in data set [2], the hemolysis at 3 h, 200 ug/ml was less than 10%.

On to `COC(=O)c1c(C)nc(C)c2c1C(=O)C=C(N)C2=O`, for which the zone of inhibition at 5000 µg/mL in data set [1], in data set [3], in data set [4], in data set [5], in [6] and in data set [7] was 0 mm throughout. Moreover, the zone of inhibition at 5000 µg/mL in data set [8], in data set [9] and in data set [10] was 0 mm throughout. Moreover, the hemolysis at 3 h, 200 ug/ml in data set [2] was less than 10%.

In the case of `COC(=O)c1c(C)nc(C)c2c1C(=O)C(Br)=C(NC[C@H]1O[C@@H]3OC(C)(C)O[C@@H]3[C@H]3OC(C)(C)O[C@H]31)C2=O`, the zone of inhibition at 5000 µg/mL in data set [1], in data set [3], in data set [4], in [5], in data set [6] and in data set [7] was 0 mm throughout. The zone of inhibition at 5000 µg/mL in [8], in data set [9] and in data set [10] was 0 mm throughout. In addition, the hemolysis at 3 h, 200 ug/ml in data set [2] is less than 10%.

As for `CO[C@@H]1O[C@H](CNC2=CC(=O)c3ccccc3C2=O)[C@H]2OC(C)(C)O[C@@H]12`, the zone of inhibition at 5000 µg/mL in data set [1], in data set [3], in [4], in [5], in data set [6] and in data set [7] was 0 mm in each case. Moreover, the zone of inhibition at 5000 µg/mL in [8], in data set [9] and in data set [10] was 0 mm in each case. Further, the hemolysis at 3 h, 200 ug/ml in data set [2] is less than 10%.

As for `COC(=O)c1c(C)nc(C)c2c1C(=O)C(Cl)=C(NC[C@H]1O[C@@H](OC)[C@@H]3OC(C)(C)O[C@@H]31)C2=O`, the zone of inhibition at 5000 µg/mL in data set [1], in data set [3], in data set [4], in data set [5], in [6] and in data set [7] was 0 mm throughout. The zone of inhibition at 5000 µg/mL in data set [8], in data set [9] and in data set [10] was 0 mm each time. Moreover, the hemolysis at 3 h, 200 ug/ml in [2] was less than 10%.

In the case of `CC1(C)O[C@H]2[C@@H](O1)[C@@H](CNC1=CC(=O)c3ccccc3C1=O)O[C@@H]1OC(C)(C)O[C@@H]12`, the zone of inhibition at 5000 µg/mL in [1], in data set [3], in data set [4], in [5], in [6] and in [7] was 0 mm throughout. The zone of inhibition at 5000 µg/mL in data set [8], in data set [9] and in data set [10] was 0 mm each time. The hemolysis at 3 h, 200 ug/ml in data set [2] is less than 10%.
